Hits are enriched below; roughly 2.6% of the tested compounds scored in any of these assays.
PG9 binder: binds the HIV-1 gp120 antibody PG9; TR-FRET gp120-PG9 antibody binding; inhibition, % at 6.7 µM; 360,000 tested, 0.43% active; AID 624416; in the data active = inhibition above about 8.5%
rCAG binder: r(CAG) repeat RNA binding | AID 651821 | 370,000 tested, 1.3% active | TO-PRO-1 dye displacement fluorescence | inhibition, % at 3 µM;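 active = inhibition above the plate cutoff, the mean of all test compounds on that plate plus 3 SD, cut at about 35% in these data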;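 note: 0% = DMSO alone and 100% = 100 µM mitoxantrone as full dye displacement; higher means more dye released from RNA so lower well fluorescence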
NR2E3 ag-1: activates human photoreceptor nuclear receptor NR2E3. Q9Y5X4. GST-NR2E3/biotin-RetCOR TR-FRET, 1536-well. inhibition of corepressor binding, % at 4.78 µM. 320,000 tested, 0.12% active. AID 2300;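 active = percent inhibition above the cutoff of mean plus 3 SD of all tested compounds, set per screening campaign, cut at about 20% in these data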;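 note: 0% = DMSO wells and 100% = biotin wells as full block of FRET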
Target sequence (Q9Y5X4 whole entry, looked up): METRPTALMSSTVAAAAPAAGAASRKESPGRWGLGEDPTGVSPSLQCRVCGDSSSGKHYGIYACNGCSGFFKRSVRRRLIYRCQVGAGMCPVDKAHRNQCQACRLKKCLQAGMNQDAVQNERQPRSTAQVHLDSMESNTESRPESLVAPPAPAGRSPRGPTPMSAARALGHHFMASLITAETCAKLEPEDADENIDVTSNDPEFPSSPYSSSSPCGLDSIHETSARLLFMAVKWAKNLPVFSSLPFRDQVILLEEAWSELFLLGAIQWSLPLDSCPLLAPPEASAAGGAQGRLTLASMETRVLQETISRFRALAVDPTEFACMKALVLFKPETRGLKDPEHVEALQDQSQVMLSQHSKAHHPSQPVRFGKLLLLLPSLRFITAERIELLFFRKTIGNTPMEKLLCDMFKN
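Material: NR2E3–RetCOR corepressor complex / Amount: 1.35 nM GST-NR2E3 / Medium: Tris pH 7.5 / Compound: single nominal compound dose of 4.8 µM / Incubation: 5 h at 4 °C / Technique: TR-FRET, Eu(K)-anti-GST donor, streptavidin-D2 acceptor, ex 340, em 617/671 nm / Read-out basis: percent loss of FRET ratio relative to control wells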
NR2E3 ag-2: activates human NR2E3 receptor | CHO-S Gal4-NCOR/VP16-NR2E3 two-hybrid, luciferase | inhibition of corepressor binding, % at 3.98 µM | 360,000 tested, 0.35% active | AID 602229;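 active = inhibition above the mean of all tested compounds plus 3 SD, cut at about 70% in these data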;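 note: 0% = DMSO with NR2E3 transfected cells and 100% = cells lacking NR2E3 construct; higher means lower luciferase signal from less NR2E3 corepressor binding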
NR1D1 modulator: Rev-erb alpha (human) modulation; P20393; Rev-erbα–FITC-DNA binding, fluorescence polarization, 90 min; activity, % at 10 µM; 370,000 tested, 0.79% active; AID 1259318;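 active = activity above about 14%, limit read from the data; passing the limit was not always enough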;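 note: 0% = DMSO wells with 35 nM protein and 100% = DMSO wells with 750 nM protein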
NR2E3 ag conf: NR2E3 agonism confirmed in two-hybrid assay | CHO-S mammalian two-hybrid NR2E3-NCOR, luciferase luminescence | 2,300 tested, 51% active | shares compounds with NR2E3 ag-2 | inhibition, % at 3.98 µM;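 active = average inhibition above a cutoff equal to the mean inhibition of all tested compounds plus one SD, cut at about 70% in these data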;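 note: 0% = DMSO in NR2E3 cells and 100% = DMSO in cells lacking NR2E3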
GAL4-VP16 luc: reduces GAL4-VP16 reporter signal in NR2E3 counterscreen. AID 624379. 2,300 tested, 29% active. inhibition, % at 3.98 µM. shares compounds with NR2E3 ag-2. CHO-S GAL4-VP16 luciferase reporter, luminescence;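 active = mean inhibition above a cutoff equal to the average over all tested compounds plus one standard deviation, cut at about 70% in these data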;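 note: luciferase from a UAS reporter driven by GAL4-VP16 transactivation; 0% = DMSO with VP16-transfected cells and 100% = DMSO with cells lacking VP16; higher means less reporter light so more repression of VP16 activity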
Starred values were filed as active, the others as inactive; · = not tested or not shown.

SMILES | PG9 binder | rCAG binder | NR2E3 ag-1 | NR2E3 ag-2 | NR1D1 modulator | NR2E3 ag conf | GAL4-VP16 luc
CC1Cc2cc(S(=O)(=O)N3CCC(C(=O)N4CCN(c5ccccc5F)CC4)CC3)ccc2N1C(=O)C1CC1 (stereo not given) | -1 | 4 | 0 | 74* | 5 | 46 | 45
COc1cc(NC(=O)c2cccc3c(-c4cccnc4)coc23)cc(OC)c1OC | 0 | 3 | · | 51 | -2 | 13 | 42
CCOc1ccc(C2C(C(=O)c3ccco3)=C(O)C(=O)N2Cc2cccnc2)cc1OC (stereo not given) | 1 | 2 | 3 | -25 | -1 | · | ·
Cc1[nH]nc(S(=O)CC(=O)O)c1[N+](=O)[O-] (stereo not given) | -2 | -1 | 4 | 59 | -1 | 1 | -7
O=C(c1cncc(Br)c1)N1CCCc2ccccc21 | -1 | 1 | -2 | 74* | -1 | -3 | 11
COc1ccc2oc(C(=O)OCC(=O)N3CCN(C(C)=O)CC3)c(C)c2c1 | 3 | -1 | -3 | -31 | 5 | · | ·
CCCCOC(=O)CCN1C(=O)/C(=C/c2ccccc2)SC1=S | · | · | · | · | -1 | · | ·
COC(=O)c1ccc(CSc2nnc(NC(=O)c3cc4c(s3)CCCC4)s2)cc1 | 2 | 16 | 4 | -46 | 5 | · | ·
O=C(Nc1cccc(Br)c1)Oc1cccc2cccnc12 | -2 | 2 | · | -15 | 8 | · | ·
O=[N+]([O-])c1cc(S(=O)(=O)N2CCCC2)ccc1NCCc1ccccc1 | -2 | 0 | 2 | -19 | 9 | · | ·
CC(C(=O)NC1CC1)c1ncc(C(F)(F)F)cc1Cl (stereo not given) | 0 | -1 | 4 | -15 | 0 | · | ·
COC(=O)c1cn(NC(=O)c2cc([N+](=O)[O-])ccc2F)c(=O)c2ccccc12 | -2 | 6 | -1 | 91* | -5 | 82* | 66
Cc1cn([C@@H](CCCCNC(=O)OC(C)(C)C)C(=O)NCCCCCCCCCCC(=O)N2CCN(C(=O)OC(C)(C)C)CC2)nn1 | · | · | 3 | 56 | · | 74* | 64
CC1CN(C(=O)COC(=O)c2ccc3ncsc3c2)CC(C)O1 (stereo not given) | 0 | -2 | · | -28 | -2 | · | ·
Cc1ccc(S(=O)(=O)N2C[C@H]3N(C(=O)OC(C)C)N(C(=O)OC(C)C)C[C@H](OC(=O)NCC4CCCCC4)[C@@]3(O)C2)cc1 | · | · | · | 57 | · | 70* | 45
CCCCc1ccc(S(=O)(=O)NCCc2ccncc2)cc1 | -1 | -3 | 1 | 70 | -1 | 73* | 65
COc1cc(/C=N/NC(=O)c2cc(C34CC5CC(CC(C5)C3)C4)[nH]n2)ccc1O | 0 | 11 | 2 | 70* | 1 | 12 | 7
Nc1cc(S(=O)(=O)Nc2ccccc2Cl)ccc1N1CCCCC1 | 0 | 17 | · | 70* | 2 | 83* | 61
COc1cccc(NS(=O)(=O)c2ccc3c(c2)NC(=O)C(C)S3)c1 (stereo not given) | -1 | 4 | -3 | 58 | 1 | 36 | 35
Cc1c(Cl)ccc(S(=O)(=O)N2CCN(C)CC2)c1Cl | -1 | -2 | · | -23 | 4 | · | ·
CCCCOc1ncnc2c1[nH]c1ccccc12 | -1 | 1 | -1 | 79* | 0 | 92* | 64
Cc1ccc(NS(=O)(=O)c2ccc(-c3coc(C)n3)cc2)c(Br)c1 | 1 | 8 | -4 | 57 | 5 | 60 | 43
COc1cc(-c2cc(C(=O)Nc3cc(S(=O)(=O)N4CCOCC4)ccc3C)c3ccccc3n2)cc(OC)c1OC | -1 | 12 | · | 14 | 0 | · | ·
O=C(Nc1ccc(Cl)cn1)c1ccccc1F | 2 | -1 | 1 | -157 | -3 | · | ·
CC(=O)N(/N=C1\Sc2ccccc2C1=O)c1ccc(C)cc1C | -2 | -2 | -1 | 67 | -6 | 62 | 22
SMILES | PG9 binder | rCAG binder | NR2E3 ag-1 | NR2E3 ag-2 | NR1D1 modulator | NR2E3 ag conf | GAL4-VP16 luc
CCCCSc1nc2c([nH]1)c(=S)n(C)c(=O)n2C | -2 | 1 | · | 64 | 5 | 31 | -21
C[C@@H]1CN([C@H](C)CO)C(=O)c2cc(C#CC3CC3)cnc2O[C@H]1CN(C)S(C)(=O)=O | 0 | 2 | · | -34 | 2 | · | ·
COc1ccc(NC(=O)C2Cc3c(-c4ccc(Cl)cc4)ccnc3O2)cc1OC (stereo not given) | 1 | 2 | · | 78* | -1 | 82* | 65
Cc1cccc(N2CCN(S(=O)(=O)c3ccc4c(c3)CC(C)N4C(=O)C3CC3)CC2)c1C (stereo not given) | -2 | 6 | -2 | 53 | -2 | 59 | 54
Cc1cc(C(=O)CSc2nc3ccccc3[nH]2)c(C)n1CC1CCCO1 (stereo not given) | -2 | 6 | -2 | 84* | -6 | 87* | 51
CC(=NNC(=S)SCc1ccccc1)c1ccccn1 | -3 | 9 | · | 65 | 4 | 11 | 29
C[C@@H]1CN([C@@H](C)CO)C(=O)CCCn2cc(nn2)CO[C@H]1CN(C)C(=O)CCC(F)(F)F | 0 | 1 | · | · | -3 | · | ·
Cc1ccc(C)c(N2N=C(C(=O)OCc3nnc(-c4ccccc4Br)o3)CCC2=O)c1 | 1 | 4 | · | 21 | -5 | · | ·
COc1cccc(C(C(=O)NCc2ccccc2)N2CCN(CCN3CCOCC3)CC2)c1OC (stereo not given) | -1 | -1 | · | · | 1 | · | ·
O=C1N/C(=N/c2ccccn2)SC1Cc1ccccc1 (stereo not given) | 1 | 4 | 1 | 1 | 4 | · | ·
Cc1cc(NS(=O)(=O)c2ccc(NC(=O)CSc3nnc(-c4ccco4)n3Cc3ccco3)cc2)nc(C)n1 | -2 | 17 | 1 | 2 | -6 | · | ·
CCn1c(Cl)c(C=O)s/c1=N\S(=O)(=O)c1ccccc1 | 0 | 0 | -3 | 53 | 2 | 24 | 15
NS(=O)(=O)c1ccc(N/C=C\C(=O)c2ccc(F)cc2)cc1 | 1 | 0 | 2 | -60 | 0 | · | ·
CCCCCCCCCCCCN1[C@@H](CC(=O)O)c2cc(C(F)(F)F)ccc2S1(=O)=O | 1 | 28 | -3 | 53 | -2 | 98* | 30
Cc1cccc(Cn2nnc3ccccc32)c1O | 0 | 9 | 2 | -20 | 1 | · | ·
COc1ccccc1CNS(=O)(=O)c1ccc2c(c1)CC(C)N2C(=O)C1CCC1 (stereo not given) | 1 | -4 | -1 | 72* | -3 | 72* | 58
Cc1cc(-c2ccc(C)c(S(=O)(=O)NCCCN3CCN(c4ccccc4F)CC3)c2)on1 | -1 | 1 | 4 | 62 | -3 | 76* | 68
O=C(OCC12CC3CC(CC(C3)C1)C2)c1ccc(NCc2cc(O)ccc2O)cc1 | -2 | 26 | · | 74* | 0 | 67 | 5
Cc1ccc2ccc3cccnc3c2n1 | 0 | -1 | 1 | 67 | 3 | 45 | 9
CC1CCCCC12NC(=O)N(CC(=O)Nc1cccnc1)C2=O (stereo not given) | -1 | 3 | · | 5 | -5 | · | ·
CCCc1ccc(C(C)NC(=S)NC2CCCCC2)cc1 (stereo not given) | -1 | -6 | · | 51 | 6 | 42 | 51
CN(C)S(=O)(=O)c1ccc(N2CCCC2)c(C(=O)NNC(=O)c2ccc(F)cc2)c1 | 5 | 0 | -3 | 0 | -7 | · | ·
C[C@@H]1CC2C3CCC4=CC(=O)C=C[C@]4(C)[C@@]3(F)[C@@H](O)C[C@]2(C)[C@H]1C(=O)CO (stereo not given in full) | · | · | · | · | 1 | · | ·
